One series relates to MDA-MB-231. The series is described as follows: Antiproliferative activity against human MDA-MB-231 cells assessed as reduction in cell viability after 48 hrs by CellTiter-Blue assay. It counts as functional. The following applies: MDA-MB-231, 48 h, read-out: LC50 (the source's name). The essentials: (§1)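 Cells grown in RPMI1640 with 10% FBS at 37 °C, 5% CO₂. 5,000–10,000 cells/well were pre-incubated overnight, and a time-zero CellTiter-Blue read was taken. Six 10-fold dilutions (top final 10 μM) were applied for 48 h, followed by 0.125 mg/mL CellTiter-Blue for 2–4 h. Resorufin fluorescence was read at ex 560/em 590 nm. […] Triplicates.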

Series [1] concerns HL-60. The experiment in a line: Effect on c-Flip protein degradation in p53 null human HL60 cells harboring wild type FLT3 at 50 to 200 nM after 24 hrs by Western blot analysis. Format: functional, cell-based. The essentials:
(§2)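 Cells (1,500,000 per well) grown 12 h, then drug-treated as specified. Lysed in RIPA buffer, sonicated, centrifuged, protein normalized by BCA. Run on 4–12% Bis-Tris gels in MES, transferred, probed overnight at 4 °C with primary antibodies at 1/1000. Actin served as reference for LC3-II quantitation.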
Background: Immunoblotting shows a protein as a band on a membrane.

The next series relates to 786-0. The series is described as follows: Antiproliferative activity against human 786-0 cells assessed as reduction in cell viability after 48 hrs by CellTiter-Blue assay. It counts as functional. The note with it: 786-0, 48 h, read-out: LC50 (the source's name). The essentials:
as §1

A further series concerns OVCAR-4. The series is described as follows: Antiproliferative activity against human OVCAR4 cells assessed as reduction in cell viability after 48 hrs by CellTiter-Blue assay. Format: functional. The following applies: OVCAR-4, 48 h, read-out: LC50 (the source's name). The essentials: as §1
On the technique in general: The colour change of resazurin is a common sign of viable cells or microbes.

The next series relates to COLO 205. The experiment in a line: Antiproliferative activity against human COLO205 cells assessed as reduction in cell viability after 48 hrs by CellTiter-Blue assay. The note with it: COLO 205, 48 h, read-out: LC50 (the source's name). It counts as functional. An outline of the steps: as §1
Another series concerns BT-549. The series is described as follows: Antiproliferative activity against human BT549 cells assessed as reduction in cell viability after 48 hrs by CellTiter-Blue assay. It counts as functional. The following applies: BT-549, 48 h, read-out: LC50 (the source's name). An outline of the steps: as §1
For the next series, the system named is CCRF-CEM. The experiment in a line: Antiproliferative activity against human CCRF-CEM cells assessed as reduction in cell viability after 48 hrs by CellTiter-Blue assay. Format: functional. The following applies: read-out: LC50 (the source's name). An outline of the steps: as §1
A short description of series [2]: AUC (0 to infinity) in CD1 mouse at 5 mg/kg, iv after 24 hrs by LC-MS/MS analysis. Format: ADME, organism-based. Set-up: dose 5 mg/kg, route intravenous, time infinity. The following applies: in vivo. The essentials: (§3)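 Male CD-1 mice, fasted overnight, 3 per route; compound in PBS with 5% DMSO, iv bolus 5 mg/kg or oral gavage 20 mg/kg. Blood sampled at 5, 15, 30 min and 1–24 h. Plasma protein-precipitated with acetonitrile plus internal standard, quantified by LC-MS/MS (MRM). AUC by linear trapezoidal method; parameters by non-compartmental analysis.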

Another series concerns UACC-62. The series is described as follows: Antiproliferative activity against human UACC62 cells assessed as reduction in cell viability after 48 hrs by CellTiter-Blue assay. Format: functional. The note with it: UACC-62, 48 h, read-out: LC50 (the source's name). An outline of the steps: (§4)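 NCI-60 panel lines grown in RPMI1640 with 10% FBS at 37 °C, 5% CO₂. Seeded at 5,000–10,000 cells/well and pre-incubated overnight. Exposed for 48 h to six 10-fold dilutions (top final 10 μM), with a time-zero plate read at dosing. CellTiter-Blue (0.125 mg/mL) for 2–4 h, fluorescence 560/590 nm, triplicate curves.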

In another series the test system is HOP-92. The experiment in a line: Antiproliferative activity against human HOP92 cells assessed as reduction in cell viability after 48 hrs by CellTiter-Blue assay. Format: functional. The note with it: HOP-92, 48 h, read-out: LC50 (the source's name). The essentials:
as §1

The subject of the next series is MOLM-14. The experiment in a line: Antiproliferative activity agaisnt human MOLM14 cells expressing wild type p53/FLT3-ITD mutant assessed as cell death at 10 uM after 48 hrs by CellTiter-blue assay. Format: functional, cell-based.
The test system of a further series is NCI-H522. The experiment in a line: Antiproliferative activity against human NCI-H522 cells assessed as reduction in cell viability after 48 hrs by CellTiter-Blue assay. Format: functional. The note with it: NCI-H522, 48 h, read-out: LC50 (the source's name). An outline of the steps: as §1
For the next series, the system named is NCI-H226. The series is described as follows: Antiproliferative activity against human NCI-H226 cells assessed as reduction in cell viability after 48 hrs by CellTiter-Blue assay. It counts as functional. The following applies: NCI-H226, 48 h, read-out: LC50 (the source's name). The essentials:
as §1

The test system of series [3] is HL-60. The series is described as follows: Effect on XIAP protein degradation in p53 null human HL60 cells harboring wild type FLT3 at 50 to 200 nM after 24 hrs by Western blot analysis. It counts as functional, cell-based. The essentials: as §2
The next series deals with Trypsin (Homo sapiens) (UniProt P07477+P07478+P35030). The experiment in a line: Inhibition of trypsin (unknown origin). It counts as protein assay.
Another series has as its system OVCAR-8. The series is described as follows: Antiproliferative activity against human OVCAR8 cells assessed as reduction in cell viability after 48 hrs by CellTiter-Blue assay. Format: functional. The following applies: OVCAR-8, 48 h, read-out: LC50 (the source's name). An outline of the steps: as §1
In a further series the test system is MOLT-4. The series is described as follows: Antiproliferative activity against human MOLT4 cells assessed as reduction in cell viability after 48 hrs by CellTiter-Blue assay. Format: functional. The following applies: MOLT-4, 48 h, read-out: LC50 (the source's name). An outline of the steps: as §1
The subject of another series is EKVX. The series is described as follows: Antiproliferative activity against human EKVX cells assessed as reduction in cell viability after 48 hrs by CellTiter-Blue assay. It counts as functional. The following applies: read-out: LC50 (the source's name). The essentials: as §1
The target in series [4] is Matrix metalloproteinase-9 (Homo sapiens) (UniProt P14780). The experiment in a line: Inhibition of MMP-9 (unknown origin) at 10 to 50 uM incubated for 10 to 15 mins and measured after 2 hrs by fluorescence based assay. The essentials: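 MMP-2/MMP-9 in activation buffer with test agent (final 50 and 10 μM), 10–15 min incubation, then fluorogenic substrate added. Incubated 2 h at 37 °C; fluorescence read at 320/405 nm. Kit MMP inhibitor was the positive control.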
Chain of Matrix metalloproteinase-9 (Homo sapiens) (P14780 whole entry): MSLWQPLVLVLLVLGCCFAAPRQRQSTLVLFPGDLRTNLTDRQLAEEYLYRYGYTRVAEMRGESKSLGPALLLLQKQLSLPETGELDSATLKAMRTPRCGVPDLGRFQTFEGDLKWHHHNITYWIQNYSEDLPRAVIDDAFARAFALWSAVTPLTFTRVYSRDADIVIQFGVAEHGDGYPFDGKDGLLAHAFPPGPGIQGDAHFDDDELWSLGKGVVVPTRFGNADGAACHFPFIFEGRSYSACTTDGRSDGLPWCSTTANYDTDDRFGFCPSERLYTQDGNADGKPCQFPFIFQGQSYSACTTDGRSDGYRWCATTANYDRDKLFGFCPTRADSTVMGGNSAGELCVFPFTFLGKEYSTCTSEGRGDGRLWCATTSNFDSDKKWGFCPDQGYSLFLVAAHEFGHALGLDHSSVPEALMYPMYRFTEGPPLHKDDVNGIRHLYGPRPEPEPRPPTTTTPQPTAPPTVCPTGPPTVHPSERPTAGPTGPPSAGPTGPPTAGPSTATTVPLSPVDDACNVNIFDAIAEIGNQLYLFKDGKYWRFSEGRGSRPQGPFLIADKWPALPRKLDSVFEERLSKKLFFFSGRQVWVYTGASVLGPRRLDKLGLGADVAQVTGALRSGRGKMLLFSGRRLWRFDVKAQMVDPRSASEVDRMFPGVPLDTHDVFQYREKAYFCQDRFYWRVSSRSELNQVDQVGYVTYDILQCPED

Another series concerns NCI/ADR-RES. The series is described as follows: Antiproliferative activity against human NCI/ADR-RES cells assessed as reduction in cell viability after 48 hrs by CellTiter-Blue assay. The note with it: read-out: LC50 (the source's name). It counts as functional. An outline of the steps: as §1
Another series concerns U-251. The experiment in a line: Antiproliferative activity against human U251 cells assessed as reduction in cell viability after 48 hrs by CellTiter-Blue assay. It counts as functional. The following applies: U-251, 48 h, read-out: LC50 (the source's name). An outline of the steps: as §4
A further series deals with Histone deacetylase 5 (Homo sapiens, UniProt Q9UQL6). The experiment in a line: Inhibition of recombinant human HDAC5 using Boc-Lys (trifluoroacetyl)-AMC as substrate preincubated for 1 hr followed by substrate addition and measured after 2 hrs by fluorescence based micro plate reader analysis. The essentials:
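Recombinant enzyme was preincubated with serially varied inhibitor for 1 h at 30 °C. Boc-Lys(trifluoroacetyl)-AMC was then added to a final 50 μM and incubated 2 h at 30 °C. The reaction was stopped with developer containing trypsin and TSA, and fluorescence (ex 360/em 460 nm) was read 30 min later. Inhibition was taken relative to control wells and fitted to a variable-slope log(inhibitor) curve. Values are the mean of at least three experiments.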

For the next series, the system named is MV4-11. The experiment in a line: Inhibition of p53 degradation in human MV4-11 cells at 200 nM after 24 hrs in presence of 5 nM bortezomib by Western blot analysis. It counts as functional, cell-based. The essentials: as §2
Series [5] can be described thus: AUC (0 to infinity) in CD1 mouse at 20 mg/kg, po via gavage after 24 hrs by LC-MS/MS analysis. It counts as ADME, organism-based. Set-up: dose 20 mg/kg, time infinity, route oral. The note with it: in vivo. The essentials:
as §3

The values below come from ChEMBL document CHEMBL4342521 (J Med Chem, 2020).

Molecules are shown by their SMILES. Active and inactive are the calls of the source. The calls are words filed in the database; no cut-off is given here.

Chain of Histone deacetylase 5 (Q9UQL6 whole entry): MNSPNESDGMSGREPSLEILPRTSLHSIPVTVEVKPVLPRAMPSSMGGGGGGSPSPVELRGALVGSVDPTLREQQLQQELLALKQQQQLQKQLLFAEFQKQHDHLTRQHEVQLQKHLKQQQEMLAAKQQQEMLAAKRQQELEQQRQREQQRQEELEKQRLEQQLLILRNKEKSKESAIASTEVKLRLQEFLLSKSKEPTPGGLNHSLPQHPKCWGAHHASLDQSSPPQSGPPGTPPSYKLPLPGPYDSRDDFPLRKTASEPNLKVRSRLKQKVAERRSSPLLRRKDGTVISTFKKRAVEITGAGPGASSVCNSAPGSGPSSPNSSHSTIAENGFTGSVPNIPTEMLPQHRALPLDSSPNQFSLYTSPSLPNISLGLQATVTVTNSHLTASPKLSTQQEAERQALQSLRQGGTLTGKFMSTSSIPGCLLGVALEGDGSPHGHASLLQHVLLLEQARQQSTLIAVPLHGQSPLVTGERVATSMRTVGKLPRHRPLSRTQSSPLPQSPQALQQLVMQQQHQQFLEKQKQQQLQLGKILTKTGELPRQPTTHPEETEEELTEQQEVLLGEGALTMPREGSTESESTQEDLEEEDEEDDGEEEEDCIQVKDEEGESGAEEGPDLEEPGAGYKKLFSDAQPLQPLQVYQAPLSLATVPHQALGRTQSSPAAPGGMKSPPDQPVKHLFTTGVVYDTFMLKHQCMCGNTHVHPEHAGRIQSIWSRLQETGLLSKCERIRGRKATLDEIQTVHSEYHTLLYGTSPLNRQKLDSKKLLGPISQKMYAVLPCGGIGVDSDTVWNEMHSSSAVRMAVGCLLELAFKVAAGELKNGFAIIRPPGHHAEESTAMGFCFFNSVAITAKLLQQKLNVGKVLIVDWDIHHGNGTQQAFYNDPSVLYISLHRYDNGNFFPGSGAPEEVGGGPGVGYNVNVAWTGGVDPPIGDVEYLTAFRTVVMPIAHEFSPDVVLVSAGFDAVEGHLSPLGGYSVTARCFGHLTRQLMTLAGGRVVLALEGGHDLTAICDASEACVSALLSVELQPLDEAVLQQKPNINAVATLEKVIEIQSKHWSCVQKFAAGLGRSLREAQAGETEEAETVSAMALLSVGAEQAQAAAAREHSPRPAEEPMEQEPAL

Take `CCCNNC(=O)/C=C/c1ccc(CNCCc2c(C)[nH]c3ccccc23)cc1.O=C(O)C(F)(F)F`: the CC50 is over 10 µM with MDA-MB-231; over 10 µM in the series on 786-0; over 10 µM in the series on OVCAR-4; 0.66 µM in the series with COLO 205; over 10 µM in the series on BT-549; over 10 µM in the series with CCRF-CEM. In addition, the CC50 in the series with UACC-62 is 0.589 µM; in the series on HOP-92 it was over 10 µM; with NCI-H522 it was over 10 µM; in the series on NCI-H226, 0.46 µM; in the series with OVCAR-8, over 10 µM; in the series with MOLT-4, over 10 µM. Also, the CC50 in the series on EKVX was over 10 µM; in the series on NCI/ADR-RES, over 10 µM; in the series with U-251 it was 4.28 µM. Further, the outcome in the series with HL-60 [1], in the series with MOLM-14 and in the series on HL-60 [3] was Active. The results for the AUC in series [2] and in series [5] were 334 ng·h/mL and 265 ng·h/mL, respectively. The inhibition entry (at Trypsin (Homo sapiens); in [4]) was “inactive” throughout. For the same compound, the half-maximal inhibitory concentration (IC50) at Histone deacetylase 5 is over 10 µM. Also, the inhibition result in the series on MV4-11 was “Active”.

One may read the AUC as the area under the concentration-time curve, a measure of exposure. Lower therefore signals low exposure. Broadly, the IC50 is the concentration at which inhibition is half-maximal.
